Results from ChEMBL document CHEMBL5038587, “Synthesis of Methoxy-, Methylenedioxy-, Hydroxy-, and Halo-Substituted Benzophenanthridinone Derivatives as DNA Topoisomerase IB (TOP1) and Tyrosyl-DNA Phosphodiesterase 1 (TDP1) Inhibitors and Their Biological Activity for Drug-Resistant Cancer” (J Med Chem, 2021).
Activity calls are given as the source filed them. No cut-off for these calls is given here.

Assays:
MCF7 [1] = assay: Synergistic cytotoxicity against human MCF7/TDP1 cells at 100 nM after 96 hrs in presence of 12-(2-(Dimethylamino)ethyl)-1,2-dihydroxy-[1,3]dioxolo[4',5':4,5]benzo[1,2-c]phenanthridine-13(12H)-one by MTT assay; assay type: functional
MCF7 [2] = assay: Induction of DNA damage in human MCF7/TDP1 cells assessed as increase in gammaH2AX foci measured after 6 hrs by DAPI staining based immunofluorescence assay; assay type: functional
Method in brief: (§1)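 Fixed in 4% paraformaldehyde, permeabilized with 0.5% Triton X-100, blocked in 5% goat serum. Stained with γH2AX antibody overnight at 4 °C, then Alexa 488 secondary plus DAPI 2 µg/mL. Foci counted by confocal microscopy, at least three independent repeats.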

MCF7 [3] = assay: Synergistic cytotoxicity against human MCF7 cells at 50 nM after 96 hrs in presence of 12-(2-(Dimethylamino)ethyl)-1,2-dihydroxy-[1,3]dioxolo[4',5':4,5]benzo[1,2-c]phenanthridine-13(12H)-one by MTT assay; assay type: functional
MCF7 [4] = assay: Cytotoxicity against human MCF-7/TDP1 cells assessed as cell growth inhibition after 72 hrs by MTT assay; assay type: functional
Method in brief: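 MCF-7/TDP1 is a TDP1-overexpressing line made by transfecting parental MCF-7, grown in RPMI 1640 or DMEM with 10% FBS at 37 °C, 5% CO2. DMSO-dissolved compounds tested at five doses from 0.01 to 100 µM, read by MTT. GI50 (mean ± SD, at least three repeats) fitted by nonlinear regression against control.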

[5] = biological target: T1, Tyrosyl-DNA phosphodiesterase 1 (Homo sapiens, UniProt Q9NUW8); assay: Induction of TDP1-DNA complex formation in human MCF7 cells at 10 uM by ICE assay; assay type: cell-based
Method in brief: (§2)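 Genomic DNA isolated with DNAzol and ethanol precipitation, then 2 µg slot-blotted onto nitrocellulose in 25 mM NaH2PO4 pH 6.5. Probed with rabbit anti-TDP1 (1:1000) overnight at 4 °C, then HRP secondary, with chemiluminescent read-out.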

MCF7 [6] = assay: Synergistic cytotoxicity against human MCF7/TDP1 cells at 100 nM after 96 hrs by MTT assay; assay type: functional
MCF7 [7] = assay: Induction of DNA damage in human MCF7/TDP1 cells assessed as increase in gammaH2AX foci at 1 uM measured after 6 hrs by DAPI staining based immunofluorescence assay; assay type: functional; method in brief: as §1
MCF7 [8] = assay: Synergistic cytotoxicity against human MCF7 cells at 50 nM after 96 hrs by MTT assay; assay type: functional
[9] = biological target: T2, DNA topoisomerase 1 (Homo sapiens) (UniProt P11387); assay: Inhibition of recombinant TOP1 (unknown origin) at 1 uM using 3'-[32P]-labeled 117 bp DNA oligonucleotides as substrate incubated for 20 mins by PAGE analysis relative to CPT
T2 sequence (whole entry): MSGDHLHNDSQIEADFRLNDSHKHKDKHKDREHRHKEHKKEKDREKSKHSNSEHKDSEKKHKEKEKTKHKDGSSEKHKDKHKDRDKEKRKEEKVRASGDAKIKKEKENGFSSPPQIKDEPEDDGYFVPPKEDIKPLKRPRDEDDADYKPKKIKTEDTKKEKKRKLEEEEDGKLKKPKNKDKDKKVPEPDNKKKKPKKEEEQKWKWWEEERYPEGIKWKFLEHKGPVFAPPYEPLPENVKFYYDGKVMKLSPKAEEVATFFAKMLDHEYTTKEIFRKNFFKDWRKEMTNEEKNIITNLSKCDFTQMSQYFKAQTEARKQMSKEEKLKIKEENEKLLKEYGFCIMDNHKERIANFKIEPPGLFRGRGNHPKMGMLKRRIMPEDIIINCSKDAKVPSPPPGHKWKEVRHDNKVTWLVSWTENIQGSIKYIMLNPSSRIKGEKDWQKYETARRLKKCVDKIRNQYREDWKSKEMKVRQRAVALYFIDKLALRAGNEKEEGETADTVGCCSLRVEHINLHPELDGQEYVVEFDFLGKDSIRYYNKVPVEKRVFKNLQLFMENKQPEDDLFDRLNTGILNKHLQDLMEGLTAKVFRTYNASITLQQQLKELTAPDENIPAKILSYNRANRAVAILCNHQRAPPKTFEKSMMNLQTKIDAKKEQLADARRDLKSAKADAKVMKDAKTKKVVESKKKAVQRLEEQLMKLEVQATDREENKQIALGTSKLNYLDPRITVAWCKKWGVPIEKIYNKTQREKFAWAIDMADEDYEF
Method in brief: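 3'-[32P]-labeled 117 bp oligonucleotide (~2 nM) with recombinant TOP1 and compound, 25 °C, 20 min. Buffer: 10 mM Tris-HCl pH 7.5, 50 mM KCl, 5 mM MgCl2, 0.1 mM EDTA, BSA. Stopped with 0.5% SDS and run on 20% denaturing PAGE with phosphorimaging.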

MCF7 [10] = assay: Induction of apoptosis in human MCF7 cells assessed as early apoptotic cells at 4 uM measured after 24 hrs by Annexin V-FITC/propidium iodide staining based flow cytometry(Rvb=0.12%); assay type: functional
Method in brief: (§3)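 MCF-7 cells (2×10^5 per dish) exposed to compound at 1, 2 or 4 µM for 24 h. Cells resuspended in binding buffer and stained with Annexin V-FITC plus propidium iodide for 15 min at 25 °C in the dark. Viable, early apoptotic, late apoptotic and necrotic fractions quantified by flow cytometry.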

MCF7 [11] = assay: Induction of apoptosis in human MCF7 cells assessed as late apoptotic cells at 1 uM measured after 24 hrs by Annexin V-FITC/propidium iodide staining based flow cytometry (Rvb=0%); assay type: functional; method in brief: as §3
MCF7 [12] = assay: Induction of DNA damage in human MCF7 cells assessed as decrease in TPT-induced gammaH2AX foci at 1 uM measured after 6 hrs by DAPI staining based immunofluorescence assay; assay type: functional; parameters: scale not given: the % may be the effect or the level left; method in brief: as §1
[13] = biological target: T1, Tyrosyl-DNA phosphodiesterase 1; assay: Induction of TDP1-DNA complex formation in human MCF7/TDP1 cells at 10 uM by ICE assay; assay type: cell-based; method in brief: as §2
MCF7 [14] = assay: Induction of DNA damage in human MCF7/TDP1 cells assessed as decrease in TPT-induced gammaH2AX foci at 2 uM measured after 6 hrs by DAPI staining based immunofluorescence assay; assay type: functional; parameters: scale not given: the % may be the effect or the level left; method in brief: as §1
MCF7 [15] = assay: Induction of apoptosis in human MCF7 cells assessed as necrotic cells at 1 uM measured after 24 hrs by Annexin V-FITC/propidium iodide staining based flow cytometry (Rvb=0.83%); assay type: functional; method in brief: as §3
MCF7 [16] = assay: Synergistic cytotoxicity against human MCF7 cells assessed as combination index measured after 96 hrs in presence of TPT by MTT assay; assay type: functional
MCF7 [17] = assay: Induction of apoptosis in human MCF7 cells assessed as late apoptotic cells at 4 uM measured after 24 hrs by Annexin V-FITC/propidium iodide staining based flow cytometry (Rvb=0%); assay type: functional; method in brief: as §3
MCF7/TDP1 = assay: Induction of DNA damage in human MCF7/TDP1 cells assessed as decrease in gammaH2AX foci at 2 uM measured after 6 hrs by DAPI staining based immunofluorescence assay; parameters: scale not given: the % may be the effect or the level left
MCF7 [18] = assay: Induction of DNA damage in human MCF7/TDP1 cells assessed as decrease in TPT-induced gammaH2AX foci at 1 uM measured after 6 hrs by DAPI staining based immunofluorescence assay; assay type: functional; parameters: scale not given: the % may be the effect or the level left; method in brief: as §1
MCF7 [19] = assay: Induction of apoptosis in human MCF7 cells assessed as viable cells at 2 uM measured after 24 hrs by Annexin V-FITC/propidium iodide staining based flow cytometry (Rvb=99.05%); assay type: functional; settings: read-out: Activity; method in brief: as §3
MCF7 [20] = assay: Induction of apoptosis in human MCF7 cells assessed as early apoptotic cells at 2 uM measured after 24 hrs by Annexin V-FITC/propidium iodide staining based flow cytometry (Rvb=0.12%); assay type: functional; method in brief: as §3
DU-145 = assay: Cytotoxicity against human DU145 cells assessed as cell growth inhibition after 72 hrs by MTT assay; assay type: functional
Method in brief: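 Compounds predissolved in DMSO, tested in a five-dose series from 0.01 to 100 µM for 72 h, then read by MTT. Percent viability inhibition is taken against control, and GI50 is fitted by nonlinear regression.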

[21] = biological target: T1, Tyrosyl-DNA phosphodiesterase 1; assay: Induction of TDP1-DNA complex formation in human MCF7 cells at 10 to 100 uM in presence of TPT by ICE assay; assay type: cell-based; settings: dose 10-100 µM; method in brief: as §2
[22] = biological target: T1, Tyrosyl-DNA phosphodiesterase 1; assay: Induction of TDP1-DNA complex formation in human MCF7 cells at 100 uM by ICE assay; assay type: cell-based; method in brief: as §2
MCF7 [23] = assay: Induction of apoptosis in human MCF7 cells assessed as necrotic cells at 4 uM measured after 24 hrs by Annexin V-FITC/propidium iodide staining based flow cytometry (Rvb=0.83%); assay type: functional; method in brief: as §3
MCF7 [24] = assay: Synergistic cytotoxicity against human MCF7/TDP1 cells assessed as combination index measured after 96 hrs in presence of TPT by MTT assay; assay type: functional
[25] = biological target: T1, Tyrosyl-DNA phosphodiesterase 1; assay: Induction of TDP1-DNA complex formation in human […] cells at 10 to 100 uM in presence of TPT by ICE assay; assay type: cell-based; settings: dose 10-100 µM; method in brief: as §2
MCF7 [26] = assay: Induction of apoptosis in human MCF7 cells assessed as necrotic cells at 2 uM measured after 24 hrs by Annexin V-FITC/propidium iodide staining based flow cytometry; assay type: functional; method in brief: as §3
MCF7 [27] = assay: Induction of apoptosis in human MCF7 cells assessed as viable cells at 1 uM measured after 24 hrs by Annexin V-FITC/propidium iodide staining based flow cytometry (Rvb=99.05%); assay type: functional; settings: read-out: Activity; method in brief: as §3
MCF7 [28] = assay: Induction of apoptosis in human MCF7 cells assessed as late apoptotic cells at 2 uM measured after 24 hrs by Annexin V-FITC/propidium iodide staining based flow cytometry (Rvb=0%); assay type: functional; method in brief: as §3
MCF7 [29] = assay: Induction of apoptosis in human MCF7 cells assessed as early apoptotic cells at 1 uM measured after 24 hrs by Annexin V-FITC/propidium iodide staining based flow cytometry (Rvb=0.12%); assay type: functional; method in brief: as §3
MCF7 [30] = assay: Induction of DNA damage in human MCF7 cells assessed as decrease in TPT-induced gammaH2AX foci at 2 uM measured after 6 hrs by DAPI staining based immunofluorescence assay; assay type: functional; parameters: scale not given: the % may be the effect or the level left; method in brief: as §1
MCF7 [31] = assay: Induction of apoptosis in human MCF7 cells assessed as viable cells at 4 uM measured after 24 hrs by Annexin V-FITC/propidium iodide staining based flow cytometry (Rvb=99.05%); assay type: functional; settings: read-out: Activity; method in brief: as §3

T1 sequence (Q9NUW8 whole entry): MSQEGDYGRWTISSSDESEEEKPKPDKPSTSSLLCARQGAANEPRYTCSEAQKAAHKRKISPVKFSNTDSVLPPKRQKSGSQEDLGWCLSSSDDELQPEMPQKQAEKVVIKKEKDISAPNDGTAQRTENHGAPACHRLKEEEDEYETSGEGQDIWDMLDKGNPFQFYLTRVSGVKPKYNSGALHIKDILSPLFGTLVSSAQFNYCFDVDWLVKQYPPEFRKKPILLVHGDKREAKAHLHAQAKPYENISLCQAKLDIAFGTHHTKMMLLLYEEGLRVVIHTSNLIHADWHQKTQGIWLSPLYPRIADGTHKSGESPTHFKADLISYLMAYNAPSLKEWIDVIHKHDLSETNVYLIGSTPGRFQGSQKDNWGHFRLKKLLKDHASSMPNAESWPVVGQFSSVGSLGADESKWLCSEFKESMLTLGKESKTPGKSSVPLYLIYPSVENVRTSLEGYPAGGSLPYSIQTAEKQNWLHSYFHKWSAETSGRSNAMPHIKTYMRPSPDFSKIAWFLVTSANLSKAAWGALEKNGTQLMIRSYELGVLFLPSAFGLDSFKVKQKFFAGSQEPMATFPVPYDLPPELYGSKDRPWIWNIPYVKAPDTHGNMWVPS

`CC[C@@]1(O)C(=O)OCc2c1cc1n(c2=O)Cc2cc3c(CN(C)C)c(O)ccc3nc2-1` [TOPOTECAN] gave an Activity (MCF7 [1]) of 86%, an Activity (MCF7 [2]) of 34% and an Activity (MCF7 [3]) of 87%. For the same compound, the GI50 (MCF7 [4]) was 2.59 µM, the Activity [5] was “inactive” and the Activity (MCF7 [6]) was 19%. It also gave an Activity (MCF7 [7]) of 34% and an Activity (MCF7 [8]) of 23%.

Work on `CN(C)CCn1c(=O)c2c(O)c(O)ccc2c2ccc3cc4c(cc3c21)OCO4` yielded an inhibition [9] of 75%, an Activity (MCF7 [10]) of 26.53% and an Activity (MCF7 [11]) of 0.73%. The Activity (MCF7 [12]) was 14%, the Activity [13] was “Active” and the Activity (MCF7 [14]) was 18%. It also gave an Activity (MCF7 [15]) of 0.16%, a CI (MCF7 [16]) of less than 0.3 and an Activity (MCF7 [17]) of 48.46%. For the same compound, the Activity (MCF7/TDP1) was 28%, the Activity (MCF7 [18]) was 14% and the GI50 (MCF7 [4]) was 3.98 µM. The Activity [5] was “inactive”, the viability at 2 µM (MCF7 [19]) was 39.7% and the Activity (MCF7 [20]) was 21.31%. For the same compound, the GI50 (DU-145) was 800 nM, the Activity [21] was “Active” and the Activity [22] was “Active”. For the same compound, the Activity (MCF7 [7]) was 22%, the Activity (MCF7 [23]) was 9.31% and the CI (MCF7 [24]) was less than 0.3. The Activity [25] was “Active”, the Activity (MCF7 [26]) was 14.71% and the viability at 1 µM (MCF7 [27]) was 70.1%. It also gave an Activity (MCF7 [28]) of 24.3%, an Activity (MCF7 [29]) of 28.99% and an Activity (MCF7 [30]) of 18%. For the same compound, the viability at 4 µM (MCF7 [31]) was 15.7%.
